Results reported in ChEMBL document CHEMBL4229333, “Effects of rigidity on the selectivity of protein kinase inhibitors” (Eur J Med Chem, 2018).

Columns and labels:
[1] = molecular target: SRSF protein kinase 3 (Homo sapiens) (UniProt Q9UPE1); assay: Inhibition of MSSK1 (unknown origin) at 1 uM by mobility shift microfluidics platform based assay relative to control
[2] = molecular target: Homeodomain-interacting protein kinase 2 (Homo sapiens) (UniProt Q9H2X6); assay: Inhibition of HIPK2 (unknown origin) at 1 uM by mobility shift microfluidics platform based assay relative to control
[3] = molecular target: Phosphatidylinositol 4,5-bisphosphate 3-kinase catalytic subunit alpha isoform (Homo sapiens) (UniProt P42336); assay: Inhibition of PI3K-alpha (unknown origin) at 1 uM by mobility shift microfluidics platform based assay relative to control
[4] = molecular target: Ephrin type-A receptor 4 (Homo sapiens) (UniProt P54764); assay: Inhibition of EPH-A4 (unknown origin) at 1 uM by mobility shift microfluidics platform based assay relative to control
Chain of Ephrin type-A receptor 4 (Homo sapiens) (P54764 whole entry): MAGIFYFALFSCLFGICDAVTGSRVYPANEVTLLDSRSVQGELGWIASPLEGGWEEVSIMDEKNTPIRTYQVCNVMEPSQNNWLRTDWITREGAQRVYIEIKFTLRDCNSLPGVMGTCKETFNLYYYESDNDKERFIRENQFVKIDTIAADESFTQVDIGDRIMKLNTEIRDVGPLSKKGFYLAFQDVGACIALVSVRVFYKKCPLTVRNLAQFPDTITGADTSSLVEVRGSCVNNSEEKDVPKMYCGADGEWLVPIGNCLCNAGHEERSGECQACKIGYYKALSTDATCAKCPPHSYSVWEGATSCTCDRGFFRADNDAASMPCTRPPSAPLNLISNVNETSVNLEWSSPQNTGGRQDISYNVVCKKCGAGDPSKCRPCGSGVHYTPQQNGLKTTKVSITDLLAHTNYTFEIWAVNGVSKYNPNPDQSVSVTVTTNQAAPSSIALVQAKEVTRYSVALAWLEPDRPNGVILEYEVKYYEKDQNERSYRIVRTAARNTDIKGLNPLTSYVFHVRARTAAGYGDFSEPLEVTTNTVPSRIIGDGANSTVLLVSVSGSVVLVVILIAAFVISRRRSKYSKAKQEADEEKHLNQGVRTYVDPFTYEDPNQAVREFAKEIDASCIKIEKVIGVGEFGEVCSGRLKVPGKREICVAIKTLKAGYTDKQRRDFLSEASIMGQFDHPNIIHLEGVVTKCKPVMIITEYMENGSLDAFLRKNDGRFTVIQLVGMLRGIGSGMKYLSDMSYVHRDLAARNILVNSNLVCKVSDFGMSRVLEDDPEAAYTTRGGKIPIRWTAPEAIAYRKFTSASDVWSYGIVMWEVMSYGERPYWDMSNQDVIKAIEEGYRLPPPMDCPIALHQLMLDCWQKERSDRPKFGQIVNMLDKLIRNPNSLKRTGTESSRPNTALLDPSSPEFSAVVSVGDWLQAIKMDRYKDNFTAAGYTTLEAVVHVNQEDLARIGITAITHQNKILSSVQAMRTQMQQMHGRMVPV

[5] = molecular target: Epidermal growth factor receptor (Homo sapiens) (UniProt P00533); assay: Inhibition of EGFR (unknown origin) at 1 uM by mobility shift microfluidics platform based assay relative to control
[6] = molecular target: Casein kinase I isoform alpha (Homo sapiens) (UniProt P48729); assay: Inhibition of CK1-alpha1 (unknown origin) at 1 uM by mobility shift microfluidics platform based assay relative to control
[7] = molecular target: Vascular endothelial growth factor receptor 2 (Homo sapiens) (UniProt P35968); assay: Inhibition of KDR (unknown origin) at 1 uM by mobility shift microfluidics platform based assay relative to control
[8] = molecular target: Proto-oncogene tyrosine-protein kinase Src (Homo sapiens) (UniProt P12931); assay: Inhibition of SRC (unknown origin) at 1 uM by mobility shift microfluidics platform based assay relative to control
[9] = molecular target: Cyclin-dependent kinase 1 (Homo sapiens) (UniProt P06493); assay: Inhibition of CDK1 (unknown origin) at 1 uM by mobility shift microfluidics platform based assay relative to control
[10] = molecular target: NUAK family SNF1-like kinase 1 (Homo sapiens) (UniProt O60285); assay: Inhibition of ARK5 (unknown origin) at 1 uM by mobility shift microfluidics platform based assay relative to control
[11] = molecular target: Serine/threonine-protein kinase MRCK beta (Homo sapiens) (UniProt Q9Y5S2); assay: Inhibition of MRCK-beta (unknown origin) at 1 uM by mobility shift microfluidics platform based assay relative to control
Chain of Serine/threonine-protein kinase MRCK beta (Homo sapiens) (Q9Y5S2 whole entry): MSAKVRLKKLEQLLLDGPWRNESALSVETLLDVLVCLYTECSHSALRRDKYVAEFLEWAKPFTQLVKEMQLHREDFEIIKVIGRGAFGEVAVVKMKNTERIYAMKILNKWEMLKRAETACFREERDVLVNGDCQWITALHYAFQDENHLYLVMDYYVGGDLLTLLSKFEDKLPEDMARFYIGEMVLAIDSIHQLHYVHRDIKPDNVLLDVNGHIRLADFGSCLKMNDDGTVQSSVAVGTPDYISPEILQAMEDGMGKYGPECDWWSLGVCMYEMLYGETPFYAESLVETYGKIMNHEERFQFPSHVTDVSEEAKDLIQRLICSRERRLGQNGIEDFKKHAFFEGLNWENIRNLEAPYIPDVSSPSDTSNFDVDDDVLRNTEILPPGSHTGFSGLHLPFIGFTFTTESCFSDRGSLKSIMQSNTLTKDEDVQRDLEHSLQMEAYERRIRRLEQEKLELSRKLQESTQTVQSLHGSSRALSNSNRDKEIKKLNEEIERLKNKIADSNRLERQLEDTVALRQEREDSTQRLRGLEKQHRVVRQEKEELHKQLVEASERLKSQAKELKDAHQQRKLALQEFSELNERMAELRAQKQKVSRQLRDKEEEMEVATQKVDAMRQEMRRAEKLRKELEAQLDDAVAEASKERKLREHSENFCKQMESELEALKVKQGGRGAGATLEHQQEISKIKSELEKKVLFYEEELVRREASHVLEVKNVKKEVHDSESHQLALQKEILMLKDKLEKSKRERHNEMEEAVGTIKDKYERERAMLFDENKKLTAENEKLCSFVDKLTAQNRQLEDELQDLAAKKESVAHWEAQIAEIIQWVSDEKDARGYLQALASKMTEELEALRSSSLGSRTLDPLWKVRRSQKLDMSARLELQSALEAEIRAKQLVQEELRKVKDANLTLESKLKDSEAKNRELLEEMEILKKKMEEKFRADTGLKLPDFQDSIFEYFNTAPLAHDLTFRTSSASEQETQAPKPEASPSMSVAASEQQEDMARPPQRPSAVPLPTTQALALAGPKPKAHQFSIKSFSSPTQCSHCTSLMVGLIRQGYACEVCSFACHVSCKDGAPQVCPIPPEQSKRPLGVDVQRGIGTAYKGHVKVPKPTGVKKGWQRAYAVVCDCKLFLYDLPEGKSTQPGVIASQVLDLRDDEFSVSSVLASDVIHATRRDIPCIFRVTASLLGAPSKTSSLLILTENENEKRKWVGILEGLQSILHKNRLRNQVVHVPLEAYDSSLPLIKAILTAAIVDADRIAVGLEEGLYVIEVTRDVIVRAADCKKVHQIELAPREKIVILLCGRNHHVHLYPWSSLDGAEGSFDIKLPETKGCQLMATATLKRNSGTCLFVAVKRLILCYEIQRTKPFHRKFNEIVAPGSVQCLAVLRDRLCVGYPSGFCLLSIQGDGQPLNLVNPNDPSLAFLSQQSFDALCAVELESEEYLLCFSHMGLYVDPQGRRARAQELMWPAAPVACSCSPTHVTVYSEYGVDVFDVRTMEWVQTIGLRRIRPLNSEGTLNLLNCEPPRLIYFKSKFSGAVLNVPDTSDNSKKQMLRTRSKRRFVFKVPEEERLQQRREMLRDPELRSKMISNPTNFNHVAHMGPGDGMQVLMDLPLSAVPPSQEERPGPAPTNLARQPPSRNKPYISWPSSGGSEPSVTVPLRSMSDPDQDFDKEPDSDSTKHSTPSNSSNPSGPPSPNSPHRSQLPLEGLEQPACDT

[12] = molecular target: Serine/threonine-protein kinase N2 (Homo sapiens) (UniProt Q16513); assay: Inhibition of PKN2 (unknown origin) at 1 uM by mobility shift microfluidics platform based assay relative to control
[13] = molecular target: Serine/threonine-protein kinase SIK2 (Homo sapiens) (UniProt Q9H0K1); assay: Inhibition of SNF1LK2 (unknown origin) at 1 uM by mobility shift microfluidics platform based assay relative to control
[14] = molecular target: Non-receptor tyrosine-protein kinase TYK2 (Homo sapiens) (UniProt P29597); assay: Inhibition of TYK2 (unknown origin) at 1 uM by mobility shift microfluidics platform based assay relative to control
[15] = molecular target: STE20-like serine/threonine-protein kinase (Homo sapiens) (UniProt Q9H2G2); assay: Inhibition of SLK (unknown origin) at 1 uM by mobility shift microfluidics platform based assay relative to control
[16] = molecular target: Rhodopsin kinase GRK7 (Homo sapiens) (UniProt Q8WTQ7); assay: Inhibition of GRK7 (unknown origin) at 1 uM by mobility shift microfluidics platform based assay relative to control
[17] = molecular target: Platelet-derived growth factor receptor beta (Homo sapiens) (UniProt P09619); assay: Inhibition of PDGFR-beta (unknown origin) at 1 uM by mobility shift microfluidics platform based assay relative to control
[18] = molecular target: G protein-coupled receptor kinase 6 (Homo sapiens) (UniProt P43250); assay: Inhibition of GRK6 (unknown origin) at 1 uM by mobility shift microfluidics platform based assay relative to control
[19] = molecular target: Tyrosine-protein kinase Blk (Homo sapiens) (UniProt P51451); assay: Inhibition of BLK (unknown origin) at 1 uM by mobility shift microfluidics platform based assay relative to control
[20] = molecular target: Tyrosine-protein kinase Fes/Fps (Homo sapiens) (UniProt P07332); assay: Inhibition of FES (unknown origin) at 1 uM by mobility shift microfluidics platform based assay relative to control
[21] = molecular target: Serine/threonine-protein kinase BRSK1 (Homo sapiens) (UniProt Q8TDC3); assay: Inhibition of BRSK1 (unknown origin) at 1 uM by mobility shift microfluidics platform based assay relative to control
Chain of Serine/threonine-protein kinase BRSK1 (Homo sapiens) (Q8TDC3 whole entry): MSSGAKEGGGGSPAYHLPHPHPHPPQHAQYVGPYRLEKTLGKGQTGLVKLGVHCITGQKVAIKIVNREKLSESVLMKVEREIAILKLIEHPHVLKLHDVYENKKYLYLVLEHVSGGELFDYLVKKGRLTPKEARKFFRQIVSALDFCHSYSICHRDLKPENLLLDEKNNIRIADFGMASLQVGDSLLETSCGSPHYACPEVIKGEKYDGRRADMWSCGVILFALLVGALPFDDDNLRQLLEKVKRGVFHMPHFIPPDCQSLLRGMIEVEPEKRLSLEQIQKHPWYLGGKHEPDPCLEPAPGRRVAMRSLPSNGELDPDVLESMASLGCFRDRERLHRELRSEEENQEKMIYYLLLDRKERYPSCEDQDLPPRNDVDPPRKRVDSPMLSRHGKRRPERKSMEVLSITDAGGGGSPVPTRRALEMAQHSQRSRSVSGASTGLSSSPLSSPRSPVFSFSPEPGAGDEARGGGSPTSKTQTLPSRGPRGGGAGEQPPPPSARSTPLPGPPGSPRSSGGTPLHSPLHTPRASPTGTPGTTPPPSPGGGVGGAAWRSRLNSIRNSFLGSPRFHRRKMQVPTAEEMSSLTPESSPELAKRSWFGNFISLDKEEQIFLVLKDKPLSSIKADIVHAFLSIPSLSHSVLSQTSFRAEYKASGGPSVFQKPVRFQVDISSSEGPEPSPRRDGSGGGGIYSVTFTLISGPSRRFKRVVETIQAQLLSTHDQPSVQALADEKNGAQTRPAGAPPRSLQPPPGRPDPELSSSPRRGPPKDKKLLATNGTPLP

Homo sapiens = organism: Homo sapiens; assay: Inhibition of CDK/Cyclin E (unknown origin) at 1 uM by mobility shift microfluidics platform based assay relative to control
[22] = molecular target: cAMP-dependent protein kinase catalytic subunit beta (Homo sapiens) (UniProt P22694); assay: Inhibition of PKACB (unknown origin) at 1 uM by mobility shift microfluidics platform based assay relative to control
[23] = molecular target: MAP kinase-activated protein kinase 3 (Homo sapiens) (UniProt Q16644); assay: Inhibition of MAPKAPK3 (unknown origin) at 1 uM by mobility shift microfluidics platform based assay relative to control
[24] = molecular target: Calcium/calmodulin-dependent protein kinase type II subunit gamma (Homo sapiens) (UniProt Q13555); assay: Inhibition of CAMK2G (unknown origin) at 1 uM by mobility shift microfluidics platform based assay relative to control
[25] = molecular target: Rho-associated protein kinase 1 (Homo sapiens) (UniProt Q13464); assay: Inhibition of ROCK1 (unknown origin) at 1 uM by mobility shift microfluidics platform based assay relative to control
[26] = molecular target: Phosphorylase b kinase gamma catalytic chain, liver/testis isoform (Homo sapiens) (UniProt P15735); assay: Inhibition of PHK-gamma2 (unknown origin) at 1 uM by mobility shift microfluidics platform based assay relative to control
[27] = molecular target: Maternal embryonic leucine zipper kinase (Homo sapiens) (UniProt Q14680); assay: Inhibition of MELK (unknown origin) at 1 uM by mobility shift microfluidics platform based assay relative to control
[28] = molecular target: Serine/threonine-protein kinase D3 (Homo sapiens) (UniProt O94806); assay: Inhibition of PRKD3 (unknown origin) at 1 uM by mobility shift microfluidics platform based assay relative to control
Chain of Serine/threonine-protein kinase D3 (Homo sapiens) (O94806 whole entry): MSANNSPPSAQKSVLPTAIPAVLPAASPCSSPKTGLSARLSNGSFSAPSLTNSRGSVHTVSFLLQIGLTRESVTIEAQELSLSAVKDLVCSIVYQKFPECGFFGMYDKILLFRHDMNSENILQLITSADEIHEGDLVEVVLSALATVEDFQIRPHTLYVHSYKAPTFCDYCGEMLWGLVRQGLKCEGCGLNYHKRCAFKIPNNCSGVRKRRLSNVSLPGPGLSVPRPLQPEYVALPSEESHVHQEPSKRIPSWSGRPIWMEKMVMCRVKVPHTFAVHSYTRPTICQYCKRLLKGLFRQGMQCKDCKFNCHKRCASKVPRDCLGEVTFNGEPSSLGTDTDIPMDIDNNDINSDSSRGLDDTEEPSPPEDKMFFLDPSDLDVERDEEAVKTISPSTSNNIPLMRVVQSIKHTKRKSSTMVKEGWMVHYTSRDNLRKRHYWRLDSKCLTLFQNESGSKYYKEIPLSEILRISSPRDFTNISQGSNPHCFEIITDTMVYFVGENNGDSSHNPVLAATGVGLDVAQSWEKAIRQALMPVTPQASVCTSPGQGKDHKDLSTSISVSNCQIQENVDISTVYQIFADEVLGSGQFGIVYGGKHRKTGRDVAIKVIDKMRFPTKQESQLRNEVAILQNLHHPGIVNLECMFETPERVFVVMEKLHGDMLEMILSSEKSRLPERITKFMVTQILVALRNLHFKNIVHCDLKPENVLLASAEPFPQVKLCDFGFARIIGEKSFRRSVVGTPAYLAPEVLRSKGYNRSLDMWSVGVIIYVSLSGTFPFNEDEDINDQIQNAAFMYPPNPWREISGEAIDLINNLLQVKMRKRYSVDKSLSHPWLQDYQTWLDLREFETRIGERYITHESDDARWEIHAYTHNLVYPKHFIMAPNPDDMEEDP

[29] = molecular target: Cyclin-dependent kinase 5 (Homo sapiens) (UniProt Q00535); assay: Inhibition of CDK5 (unknown origin) at 1 uM by mobility shift microfluidics platform based assay relative to control
[30] = molecular target: Serine/threonine-protein kinase MRCK alpha (Homo sapiens) (UniProt Q5VT25); assay: Inhibition of MRCK-alpha (unknown origin) at 1 uM by mobility shift microfluidics platform based assay relative to control
[31] = Apparent permeability from apical to basolateral side in human Caco2 cells in absence of P-gp inhibitor by LC-MS/MS analysis; assay type: ADME, cell-based; conditions: Caco-2
Method in brief: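 Caco-2 monolayer permeability, measured apical-to-basolateral and basolateral-to-apical. Compound concentrations were quantified by LC-MS/MS, and apparent permeability coefficients (Papp, cm/s) were calculated from them.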

[32] = molecular target: Ribosomal protein S6 kinase alpha-2 (Homo sapiens) (UniProt Q15349); assay: Inhibition of RSK3 (unknown origin) at 1 uM by mobility shift microfluidics platform based assay relative to control
Chain of Ribosomal protein S6 kinase alpha-2 (Homo sapiens) (Q15349 whole entry): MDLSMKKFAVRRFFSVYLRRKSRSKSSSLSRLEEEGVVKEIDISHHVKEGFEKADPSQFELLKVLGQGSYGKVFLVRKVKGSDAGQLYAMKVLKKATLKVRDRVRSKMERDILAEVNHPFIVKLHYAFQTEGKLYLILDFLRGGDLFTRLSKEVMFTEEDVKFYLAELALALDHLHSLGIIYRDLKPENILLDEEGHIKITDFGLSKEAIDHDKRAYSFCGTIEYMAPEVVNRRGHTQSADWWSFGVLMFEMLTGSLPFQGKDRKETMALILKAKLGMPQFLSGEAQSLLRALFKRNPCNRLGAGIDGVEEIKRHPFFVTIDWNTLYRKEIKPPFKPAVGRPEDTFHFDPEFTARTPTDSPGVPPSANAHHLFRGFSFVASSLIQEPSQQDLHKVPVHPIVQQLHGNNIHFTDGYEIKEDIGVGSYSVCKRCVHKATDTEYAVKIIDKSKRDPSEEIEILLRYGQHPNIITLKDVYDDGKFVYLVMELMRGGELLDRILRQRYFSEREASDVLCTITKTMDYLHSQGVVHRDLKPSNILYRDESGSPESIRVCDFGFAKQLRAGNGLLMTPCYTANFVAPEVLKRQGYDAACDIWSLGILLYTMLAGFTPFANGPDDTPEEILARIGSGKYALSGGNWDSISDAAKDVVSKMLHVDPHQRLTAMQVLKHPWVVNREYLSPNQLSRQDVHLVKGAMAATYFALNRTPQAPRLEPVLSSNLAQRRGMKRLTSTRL

CC(C)n1nc(C#Cc2cccc3cc(-c4cccc(C(F)(F)F)c4)ncc23)c2c(N)ncnc21
inhibition [1]: 0% | inhibition [2]: -1% | inhibition [3]: -8% | inhibition [4]: 95% | inhibition [5]: 3% | inhibition [6]: 2% | inhibition [7]: 98% | inhibition [8]: 80% | inhibition [9]: 0% | inhibition [10]: 1% | inhibition [11]: 1% | inhibition [12]: 8% | inhibition [13]: 10% | inhibition [14]: 2% | inhibition [15]: 18% | inhibition [16]: 5% | inhibition [17]: 71% | inhibition [18]: 3% | inhibition [19]: 57% | inhibition [20]: 0% | inhibition [21]: 0% | inhibition (Homo sapiens): -1 to 3% | inhibition [22]: 3% | inhibition [23]: 3% | inhibition [24]: 2% | inhibition [25]: 1% | inhibition [26]: 4% | inhibition [27]: 2% | inhibition [28]: 1% | inhibition [29]: 3% | inhibition [30]: 2% | Papp A→B [31]: 0.8 ×10⁻⁶ cm/s | inhibition [32]: 2%

CC(C)n1nc(C#Cc2cccc(NC(=O)c3cccc(C(F)(F)F)c3)c2)c2c(N)ncnc21
inhibition [1]: 9% | inhibition [2]: 0% | inhibition [3]: 36% | inhibition [4]: 99% | inhibition [5]: 55% | inhibition [6]: 10% | inhibition [7]: 109% | inhibition [8]: 100% | inhibition [9]: 6% | inhibition [10]: 14% | inhibition [11]: -1% | inhibition [12]: 3% | inhibition [13]: 7% | inhibition [14]: 31% | inhibition [15]: 92% | inhibition [16]: 1% | inhibition [17]: 100% | inhibition [18]: -9% | inhibition [19]: 95% | inhibition [20]: 21% | inhibition [21]: -10% | inhibition (Homo sapiens): 1 to 3% | inhibition [22]: 2% | inhibition [23]: 13% | inhibition [24]: 0% | inhibition [25]: 5% | inhibition [26]: -8% | inhibition [27]: -3% | inhibition [28]: -1% | inhibition [29]: 2% | inhibition [30]: 0% | Papp A→B [31]: 0.5 ×10⁻⁶ cm/s | inhibition [32]: 10%
